# Assay outcomes from PubChem BioAssay.
# This is a sample that favours compounds with a hit; in the whole collection about 4.2% have one here.
# TAAR1 ag = human TAAR1 agonists, primary screen, Fluo-8 calcium fluorescence, CHO RD-HGA16 cells; vehicle wells 0%, saturating PEA agonist 100%; activation, % at 3 µM; 360,000 compounds, 0.99% hits;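 active = activation above the mean activation of all test compounds in the run plus 3 SD, cut at about 38% in these data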
# Target sequence (Q96RJ0 whole entry, looked up): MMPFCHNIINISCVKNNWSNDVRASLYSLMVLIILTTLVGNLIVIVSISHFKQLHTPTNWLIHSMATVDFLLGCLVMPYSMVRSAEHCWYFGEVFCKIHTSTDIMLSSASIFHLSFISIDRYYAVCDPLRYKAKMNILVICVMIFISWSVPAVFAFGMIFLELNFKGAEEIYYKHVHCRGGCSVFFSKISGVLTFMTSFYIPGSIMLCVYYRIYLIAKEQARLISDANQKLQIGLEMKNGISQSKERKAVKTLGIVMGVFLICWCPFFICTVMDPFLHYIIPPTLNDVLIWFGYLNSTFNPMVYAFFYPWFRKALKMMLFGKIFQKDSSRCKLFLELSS
#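 Test system: RD-HGA16 (CHO) cells co-expressing Gα16 and hTAAR1 | Doses: Single dose, 3 µM | Schedule: 17-24 h seeding, 75 min 37 °C dye, 30 min RT | Evaluation: % activation from peak over basal fluorescence ratio, DMSO-to-PEA scaled | Technique: Kinetic Fluo-8 calcium fluorescence | Benchmarks: Low control DMSO, high control PEA (EC100)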
# GalR3 antagonist = GalR3 antagonists in HEK293 cells, primary screen, cell-based, fluorescence readout. inhibition, % at 3 µM. Galanin receptor type 3 (Homo sapiens), O60755. HEK293 GalR3-CNG cAMP membrane potential fluorescence; galR3 body fused to GalR1 C-terminus. AID 651719, 2012. 360,000 compounds, 0.44% hits;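 active = inhibition above the screen-wide average plus 3 SD, cut at about 13% in these data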;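 note: forskolin and galanin both at EC90 stimulate the cells; cAMP rise reported by CNG channel membrane potential dye signal; 0% = forskolin plus galanin with DMSO and 100% = forskolin alone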
# Target sequence (O60755 1-299 limits assumed): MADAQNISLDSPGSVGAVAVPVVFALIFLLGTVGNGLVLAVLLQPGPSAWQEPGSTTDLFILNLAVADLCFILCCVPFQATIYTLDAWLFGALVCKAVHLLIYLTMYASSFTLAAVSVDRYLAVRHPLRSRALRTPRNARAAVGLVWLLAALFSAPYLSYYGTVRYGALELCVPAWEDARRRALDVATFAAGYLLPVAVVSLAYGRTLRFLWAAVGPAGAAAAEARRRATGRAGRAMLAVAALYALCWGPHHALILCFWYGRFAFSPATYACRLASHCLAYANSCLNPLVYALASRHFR
# CHO parental Ca = ATP-evoked calcium signal inhibitors, parental CHO, primary screen, counter-screen for OX1R antagonist project, cell-based, fluorescence, Fluo-8 calcium dye. inhibition, % at 5.6 µM. parental CHO-K1, ATP-induced calcium, Fluo-8 fluorescence. 330,000 compounds, 0.63% hits. AID 463079, 2010;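 active = inhibition above that plate's mean sample inhibition plus 3 SD, cut at about 26% in these data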;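 note: 0% = ATP-challenged DMSO wells and 100% = DMSO wells without ATP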
#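 Measured by: calcium-sensitive Fluo-8 fluorescence / Test system: CHO parental line / Controls: ATP-challenged DMSO wells low, unchallenged DMSO wells high / Measure: % inhibition / Compound: single nominal dose of 5.6 µM per compound / Replicates: single well per compound, no replicates / Reagent: ATP as calcium-mobilizing challenge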
# OX1R antag-1 = antagonists of human orexin 1 receptor (OX1R); Orexin/Hypocretin receptor type 1 (Homo sapiens), O43613; OX1R-expressing cells, FRET antagonist read-out; inhibition, % at 6.6 µM; 330,000 compounds, 1.8% hits; in the data active = inhibition mostly above about 38%, no sharp cut-off; inactive = mostly below about 40%;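 note: 0% = agonist challenge alone and 100% = reference antagonist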
# OX1R antag-2 = OX1R (HCRTR1) antagonists, primary screen, fluorescence, CHO/OX1R cells, Fluo-8 calcium, orexin A. inhibition, % at 5 µM. Orexin/Hypocretin receptor type 1 (Homo sapiens), O43613. Fluo-8 calcium fluorescence. AID 434989, 2010. 330,000 compounds, 0.43% hits;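 active = inhibition above its plate's threshold, mean inhibition of all tested compounds on the plate plus 3 SD, cut at about 37% in these data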;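 note: 0% = orexin A challenge wells and 100% = SB-334867-A antagonist wells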
# TAAR1 antagonist = human TAAR1 antagonists, primary screen, Fluo-8 calcium fluorescence, CHO RD-HGA16 cells; 360,000 compounds, 1.5% hits; antagonist; inhibition, % at 3 µM;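 active = inhibition above a per-plate cutoff, the mean inhibition of test compounds on that plate plus 3 SD, cut at about 49% in these data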;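 note: 0% = DMSO plus EC80 beta-PEA response and 100% = DMSO alone without agonist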
#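 Test system – hTAAR1-expressing CHO RD-HGA16 cells, Gα16-coupled · Also added – β-PEA at EC80 concentration, post-compound challenge · Compound – 3 µM, single point · Incubation – dye loading 75 min at 37 °C, then 30 min room temperature · Measured by – Fluo-8 intracellular calcium dye fluorescence, real-time kinetic reads · Benchmarks – vehicle and agonist controls · Replicates – singlicate, one well per test compound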
# TAAR1 ag conf = human TAAR1 agonists, retest of hits, confirmation, Fluo-8 calcium fluorescence, CHO RD-HGA16 cells; 2,400 compounds, 82% hits; activation, % at 3 µM; scaled: DMSO 0%, maximal phenethylamine 100%; shares compounds with TAAR1 ag;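 active = activation above a cutoff set at the run's mean compound activation plus 3 SD, cut at about 39% in these data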
# Ga16 ag counter = nonselective calcium mobilization agonists, CHO-Ga16 cells, counter-screen for hTAAR1 agonist project, cell-based, fluorescence, CHO-Ga16 parental line; shares compounds with TAAR1 ag; Fluo-8 calcium fluorescence; normalized to maximal ATP response, DMSO zero; activation, % at 3 µM; 2,400 compounds, 50% hits;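 active = activation above the run cutoff, the mean activation over all tested wells plus 3 SD, cut at about 12% in these data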;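 note: 0% = DMSO wells and 100% = maximal ATP response on the peak over basal ratio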
# TAAR1 desens = TAAR1 desensitization by agonist hits, confirmation, counter-screen for TAAR1 agonist project, cell-based, fluorescence, tachyphylaxis. 2,400 compounds, 46% hits. AID 651951, 2012. inhibition, % at 3 µM. CHO RD-HGA16 hTAAR1, Fluo-8 calcium, beta-PEA response inhibition. shares compounds with TAAR1 ag;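 active = inhibition above the run cutoff, the mean inhibition of all test compounds plus 3 SD, cut at about 49% in these data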;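 note: beta-PEA stimulus applied at its EC80; loss of beta-PEA calcium signal after compound pretreatment read as receptor desensitization; 0% = DMSO with beta-PEA at EC80 and 100% = DMSO alone without agonist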
# Ga16 antag count = inhibition of ATP-evoked calcium response in CHO-Ga16 cells, counter-screen for TAAR1 agonist project, cell-based, fluorescence; CHO-Ga16 ATP-induced calcium, Fluo-8 fluorescence; AID 651952, 2012; inhibition, % at 3 µM; 2,400 compounds, 39% hits; shares compounds with TAAR1 ag;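 active = inhibition above the plate's mean compound inhibition plus 3 SD, computed per plate, cut at about 22% in these data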;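 note: 0% = EC80 ATP with DMSO and 100% = DMSO wells without ATP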
# An asterisk follows results filed as active; nt = no result shown.
SMILES,TAAR1 ag,GalR3 antagonist,CHO parental Ca,OX1R antag-1,OX1R antag-2,TAAR1 antagonist,TAAR1 ag conf,Ga16 ag counter,TAAR1 desens,Ga16 antag count
Cc1cc(C)c2c(c1)/C(=N/NC(=O)c1cc(C)oc1C)CCC2,82*,4,-7,13,-10,-9,20,2,19,5
CCN=C1NC(c2ccc(F)cc2)C(C(=O)OC)=C(C)N1Cc1cccc(C(F)(F)F)c1 (stereo not drawn),92*,-10,nt,nt,nt,95*,71*,39*,76*,57*
Cc1ccc(C)c(C(=O)CN2C(=O)c3ccccc3S2(=O)=O)c1,9,1,-7,6,-5,18,nt,nt,nt,nt
COc1ccc(CC(=O)Nc2ccc(NC(=O)c3ccccc3F)cc2)cc1,109*,-6,58*,2,22,99*,60*,35*,42,16
COc1ccccc1C(=O)COC(=O)c1ccccc1O,4,0,-5,31,-37,3,nt,nt,nt,nt
O=C(CCN1CCc2ccccc2C(c2ccccc2)C1)c1ccc2c(c1)OCCO2 (stereo not drawn),73*,-1,-23,24,-30,52*,75*,1,77*,12
Cc1cc(C)c2c(=O)n(CC(=O)Nc3cccc(Cl)c3C)sc2n1,103*,0,6,8,3,86*,96*,72*,89*,75*
O=S(=O)(NC1CCCC1)c1ccc(S(=O)(=O)NC2CCCC2)cc1,57*,-5,-5,13,-7,27,45*,24*,40,32*
CCCC1C(=O)N(c2ccccc2)C1c1ccccc1 (stereo not drawn),5,-4,-12,11,-6,40,nt,nt,nt,nt
CC1(C)CC(=O)C(=CN2CCN(C(=O)c3ccco3)CC2)C(=O)C1,54*,-1,nt,nt,nt,-6,63*,0,27,-10
Cc1cc(C)c2nc(N3CCN(C)CC3)c(C#N)cc2c1,49*,-2,-24,18,-6,-27,54*,2,20,11
CCCCCCCCN1C(=O)[C@H](CC(=O)NCCc2ccccc2OC)C[C@@]2(C(=O)OC)CC(C)(C)CC=C12,44*,-6,nt,nt,nt,-40,60*,3,24,13
CCOc1ccc(Nc2cc(C)nc3c(C)cccc23)cc1,2,-12,-15,8,2,-5,nt,nt,nt,nt
CCN=C1NC(c2ccc(F)cc2)C(C(=O)OC)=C(C)N1Cc1ccc(C(F)(F)F)cc1 (stereo not drawn),28,-5,nt,nt,nt,45,nt,nt,nt,nt
COc1ccc(CCNC(=O)c2cc3c(=O)n4ccccc4nc3n(C3CCCCC3)c2=N)cc1OC,0,-3,-16,26,-26,-13,nt,nt,nt,nt
CN1CCCCC(NC(=O)c2ccc(F)c(F)c2)C1=O (stereo not drawn),1,-8,nt,nt,nt,-17,nt,nt,nt,nt
C=CC[C@@H](CC(=O)N[C@H](CO)Cc1ccccc1)C(=O)N[C@@H](COC(=O)[C@@H](CC=C)CC(=O)OC(C)(C)C)Cc1ccccc1,7,-3,-18,3,-27,38,nt,nt,nt,nt
O=c1cc(N/N=C/c2ccccc2)[nH]c(=O)[nH]1,58*,-3,-8,8,-10,31,84*,15*,90*,7
COc1ccc(/C=C/C(=O)NC(=S)NNC(=O)Cc2cccs2)cc1,48*,-4,23,9,2,28,30,19*,24,25*
COc1ccc(/C=C/c2nc3ccccc3n2C)cc1,0,-8,-8,10,-28,-23,nt,nt,nt,nt
O=c1c2nnn(-c3ccc(Cl)cc3)c2ncn1Cc1ccccn1,476*,-5,-19,19,-19,86*,5,3,2,12
Cc1ccc2c3c(cccc13)-c1ccccc1C2=O,2,-2,-19,37,-27,11,nt,nt,nt,nt
Cc1nn(C)c(Oc2ccccc2)c1CCNC(=O)C(C)(C)C,2,7,-9,6,-19,-16,nt,nt,nt,nt
CCOc1ccc(S(=O)(=O)N2CCC(C(=O)NCc3ccccc3CN3CCCC3)CC2)cc1,-1,-6,-21,1,-24,-10,nt,nt,nt,nt
OC(COc1ccc(CNCCc2ccccc2F)cc1)CN1CCCCC1 (stereo not drawn),nt,7,-21,11,1,nt,nt,2,nt,4
SMILES,TAAR1 ag,GalR3 antagonist,CHO parental Ca,OX1R antag-1,OX1R antag-2,TAAR1 antagonist,TAAR1 ag conf,Ga16 ag counter,TAAR1 desens,Ga16 antag count
COc1ccc(S(=O)(=O)n2nc(OC(=O)c3cccs3)cc2N)cc1,53*,0,-2,44,-12,-6,20,5,6,14
CC1(c2ccccc2)NC(=O)N(CC(=O)N2CCc3ccccc32)C1=O (stereo not drawn),48*,-7,nt,nt,nt,-27,17,9,-1,9
Cc1ccccc1C(=O)Oc1cc(N)n(S(=O)(=O)c2ccccc2)n1,84*,-7,-14,18,-27,41,8,1,-8,10
O=C(NCCc1ccc(O)cc1)c1[nH]c(C(F)(F)F)nc1-c1ccccc1,92*,6,nt,nt,nt,69*,94*,8,90*,10
CCC1(c2ccc(F)cc2)NC(=O)N(CC(=O)N2c3ccccc3CC2C)C1=O (stereo not drawn),76*,-5,-14,5,12,28,84*,47*,43,30*
COc1cc(/C=C2\SC(=Nc3ccc(Cl)c(C(=O)O)c3)NC2=O)c(Br)c(Br)c1O,98*,-12,nt,nt,nt,76*,49*,58*,57*,70*
COc1cccc(NC(=O)C(=O)N/N=C/c2cc(C)n(-c3ccc(Cl)c(Cl)c3)c2C)c1,-1,-8,-6,9,1,14,nt,nt,nt,nt
COc1cccc(/C(O)=C2/C(=O)C(=O)N(CCCN3CCOCC3)C2c2ccncc2)c1 (stereo not drawn),8,-2,-6,21,-8,2,nt,nt,nt,nt
CN(Cc1c(C(=O)N/N=C/c2ccccc2F)nnn1-c1nonc1N)c1ccccc1,3,-8,-5,45,36,-7,nt,nt,nt,nt
